Results: ChEMBL document CHEMBL1133696, “Development of a lead inhibitor for the A16V+S108T mutant of dihydrofolate reductase from the cycloguanil-resistant strain (T9/94) of Plasmodium falciparum” (J Med Chem, 2000)

Experiments:
[1] = molecular target: T1, Bifunctional dihydrofolate reductase-thymidylate synthase (Plasmodium falciparum K1, UniProt P13922, A16V/S108T); test: Evaluated for inhibition constant (Ki mut) against A16V+S108T Mutant dihydrofolate reductase of Plasmodium falciparum
[2] = molecular target: Bifunctional dihydrofolate reductase-thymidylate synthase (Plasmodium falciparum K1) (UniProt P13922); test: Evaluated for activity of compound relative to Cycloguanil
Bifunctional dihydrofolate reductase-thymidylate synthase (Plasmodium falciparum K1), sequence (P13922 whole entry, looked up): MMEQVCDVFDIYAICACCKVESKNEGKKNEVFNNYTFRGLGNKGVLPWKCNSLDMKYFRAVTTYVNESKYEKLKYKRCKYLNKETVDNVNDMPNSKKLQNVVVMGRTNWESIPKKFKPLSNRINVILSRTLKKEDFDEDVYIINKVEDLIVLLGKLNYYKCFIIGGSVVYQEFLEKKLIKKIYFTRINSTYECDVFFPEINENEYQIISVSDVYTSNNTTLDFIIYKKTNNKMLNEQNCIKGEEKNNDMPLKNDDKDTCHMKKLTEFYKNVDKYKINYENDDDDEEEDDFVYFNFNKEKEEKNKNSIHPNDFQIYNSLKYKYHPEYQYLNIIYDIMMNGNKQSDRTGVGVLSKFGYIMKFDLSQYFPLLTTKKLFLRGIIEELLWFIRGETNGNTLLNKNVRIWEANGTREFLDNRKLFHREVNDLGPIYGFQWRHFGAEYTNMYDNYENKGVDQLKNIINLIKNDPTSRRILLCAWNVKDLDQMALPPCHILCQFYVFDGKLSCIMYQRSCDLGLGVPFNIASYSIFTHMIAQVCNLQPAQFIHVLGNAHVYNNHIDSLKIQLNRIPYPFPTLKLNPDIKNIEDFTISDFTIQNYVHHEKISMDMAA

[3] = tested on: Plasmodium falciparum; test: (§1) Growth inhibition (IC50) against Plasmodium falciparum wild-type TM4/8.2; type: functional, organism-based
Procedure, shortened: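 TM4/8.2 clone (wild-type DHFR) grown in human erythrocytes, RPMI 1640 with 25 mM HEPES pH 7.4, 0.2% NaHCO3, gentamicin, 10% human serum, 37 °C, 3% CO2. Drug from DMSO (final 0.1%), 1.5% cell suspension at 1-2% parasitemia; [3H]-hypoxanthine added after 24 h, a further 18-24 h incubation. IC50 from sigmoidal incorporation-versus-concentration curve.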

[4] = tested on: Plasmodium falciparum; test: Inhibition of Plasmodium falciparum T9/94 mutant; type: functional, organism-based
Procedure, shortened: (§2)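 Parasites kept in human erythrocytes in RPMI 1640 with 25 mM HEPES pH 7.4, 0.2% NaHCO3, gentamicin and 10% human serum, at 37 °C under 3% CO2. Clones used were TM4/8.2 (wild-type DHFR) and T9/94 RC17 (A16V+S108T). Drug dilutions were made from DMSO stocks, final DMSO 0.1%, and added to a 1.5% cell suspension at 1-2% parasitemia. After 24 h, 0.25 µCi [3H]-hypoxanthine was added for a further 18-24 h, then scintillation counting. IC50 taken from a sigmoidal curve.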

[5] = molecular target: Bifunctional dihydrofolate reductase-thymidylate synthase (Plasmodium falciparum K1) (UniProt P13922); test: Evaluated for activity of relative to Cycloguanil
[6] = molecular target: Bifunctional dihydrofolate reductase-thymidylate synthase (Plasmodium falciparum K1) (UniProt P13922); test: Selectivity ratio of growth inhibition against Plasmodium falciparum TM4/8.2(wild-type) and T9/94(mutant); type: functional
[7] = molecular target: Bifunctional dihydrofolate reductase-thymidylate synthase (Plasmodium falciparum K1) (UniProt P13922); test: Ratio of inhibitory constant of mutant by wild-type DHFRs of Plasmodium falciparum
[8] = molecular target: T1, Bifunctional dihydrofolate reductase-thymidylate synthase; test: Inhibition constant (Ki mut) against A16V+S108T Mutant DHFRs of Plasmodium falciparum
[9] = tested on: Plasmodium falciparum; test: as §1; type: functional, organism-based; procedure, shortened: as §2; remark: listed apart in the source
[10] = Selectivity ratio of growth inhibition values of wild-type (TM4/8.2) and mutant (T9/94) clones of Plasmodium falciparum
Procedure, shortened: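 Clones TM4/8.2 (wild-type DHFR) and T9/94 RC17 (A16V+S108T) grown in human erythrocytes in RPMI 1640 with 25 mM HEPES pH 7.4 and 10% human serum, 37 °C, 3% CO2. 1.5% cell suspension at 1-2% parasitemia with drug in 0.1% DMSO final for 24 h, then [3H]-hypoxanthine 18-24 h. IC50 taken from sigmoidal curves; ratio is T9/94 IC50 over TM4 IC50.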

[11] = tested on: Plasmodium falciparum; test: Growth inhibition IC50 against Plasmodium falciparum mutant T9/94; type: functional, organism-based; procedure, shortened: as §2

T1 sequence (P13922 whole entry, looked up, stated change not applied): as the sequence (P13922 whole entry, looked up) above

Row | SMILES | Ki [1] | Relative activity [2] | IC50 [3] | IC50 [4] | Relative activity [5] | IC50 ratio [6] | Ratio [7] | Ki [8] | IC50 [9] | IC50 ratio [10] | IC50 [11]
1 | NC1=NC(c2ccccc2)N(c2ccc(Br)cc2)C(N)=N1 (stereo unspecified) | 90 nM | 0.07 | 47 nM | 180 nM | 1.9 | 3.86 | 31 | – | – | – | –
2 | NC1=NC(c2ccccc2)N(c2ccc(Cl)cc2)C(N)=N1 (stereo unspecified) | 49 nM | 0.04 | 27 nM | 44 nM | 3 | – | – | – | – | – | –
3 | CC1(C)N=C(N)N=C(N)N1c1ccc(Br)cc1 | – | 1.5 | 31 nM | 2760 nM | 0.7 | 89 | 1770 | 1950 nM | – | – | –
4 | NC1=NC(c2ccccc2)N(c2cccc(Cl)c2)C(N)=N1 (stereo unspecified) | 10 nM | 0.008 | 455 nM | 24 nM | 7.8 | 0.05 | 0.9 | – | – | – | –
5 | CC1N=C(N)N=C(N)N1c1ccc(Br)cc1 (stereo unspecified) | – | 0.15 | 132 nM | 277 nM | 3.8 | 2.1 | 35 | 202 nM | – | – | –
6 | Cc1ccc(N2C(N)=NC(N)=NC2(C)C)cc1 | – | – | 65 nM | 3620 nM | – | – | – | – | – | – | –
7 | CC1N=C(N)N=C(N)N1c1ccc(Cl)cc1 (stereo unspecified) | – | 0.09 | 348 nM | 347 nM | 2.7 | 1 | 31 | 127 nM | – | – | –
8 | Cc1ccc(N2C(N)=NC(N)=NC2c2ccccc2)cc1 (stereo unspecified) | 170 nM | 0.13 | 136 nM | 39 nM | 5.1 | 0.29 | 22 | – | – | – | –
9 | CC1(C)N=C(N)N=C(N)N1c1ccc(Cl)cc1 [CYCLOGUANIL] | – | 1 | – | 2430 nM | 1 | 60.8 | 876 | 1310 nM | 40 nM | – | –
10 | CC(C)(C)C1N=C(N)N=C(N)N1c1ccc(Cl)cc1 (stereo unspecified) | – | 63 | 2910 nM | 2820 nM | – | – | – | 82700 nM | – | – | –
11 | NC1=NCN(c2ccc(F)cc2)C(N)=N1 | – | 0.4 | 9660 nM | 312 nM | 180 | 0.03 | 1.7 | 469 nM | – | – | –
12 | Cc1ccc(N2C(N)=NC(N)=NC2C)cc1 (stereo unspecified) | – | 0.14 | 462 nM | 464 nM | 15 | 1 | 7.9 | 185 nM | – | – | –
13 | CC1(C)N=C(N)N=C(N)N1c1ccc(F)cc1 | – | 1.2 | 294 nM | 1000 nM | 3 | 3.4 | 355 | 1630 nM | – | – | –
14 | CC1(C)N=C(N)N=C(N)N1c1ccccc1 | – | 1.05 | 546 nM | 445 nM | 13 | 0.82 | 69 | 1380 nM | – | – | –
15 | NC1=NCN(c2ccccc2)C(N)=N1 | – | 0.4 | 11600 nM | 356 nM | 220 | 0.03 | 1.8 | 585 nM | – | – | –
16 | CC(C)C1N=C(N)N=C(N)N1c1ccc(Br)cc1 (stereo unspecified) | – | 0.9 | 638 nM | 725 nM | 20 | 1.14 | 40 | 1200 nM | – | – | –

Row | SMILES | Ki [1] | Relative activity [2] | IC50 [3] | IC50 [4] | Relative activity [5] | IC50 ratio [6] | Ratio [7] | Ki [8] | IC50 [9] | IC50 ratio [10] | IC50 [11]
17 | CC1N=C(N)N=C(N)N1c1cccc(Cl)c1 (stereo unspecified) | – | – | – | 28 nM | – | – | – | – | – | – | –
18 | CCCC1N=C(N)N=C(N)N1c1ccc(Cl)cc1 (stereo unspecified) | 107 nM | 0.08 | 65 nM | 365 nM | 3.1 | 5.62 | 23 | – | – | – | –
19 | CC1(C)N=C(N)N=C(N)N1c1cccc(Cl)c1 | – | – | 60 nM | 298 nM | – | – | – | – | – | – | –
20 | CCCCC1N=C(N)N=C(N)N1c1ccc(Cl)cc1 (stereo unspecified) | 167 nM | 0.1 | 111 nM | 250 nM | 2.5 | – | 45 | – | – | 2.25 | –
21 | Cc1ccc(N2C(N)=NC(N)=NC2C(C)C)cc1 (stereo unspecified) | – | 1.11 | 8220 nM | 3450 nM | 111 | 0.42 | 8.7 | 1460 nM | – | – | –
22 | CCC1N=C(N)N=C(N)N1c1ccc(Cl)cc1 (stereo unspecified) | – | 0.14 | 40 nM | 486 nM | 2.4 | 12.2 | 52 | 189 nM | – | – | –
23 | CCCC1N=C(N)N=C(N)N1c1ccc(C)cc1 (stereo unspecified) | – | 0.14 | 167 nM | 152 nM | 9.1 | 0.91 | 14 | 188 nM | – | – | –
24 | CC1N=C(N)N=C(N)N1c1ccc(Cl)c(Cl)c1 (stereo unspecified) | – | 0.014 | 35 nM | 19 nM | 0.9 | 0.54 | 12.7 | 17.8 nM | – | – | –
25 | CC(C)C1N=C(N)N=C(N)N1c1ccc(Cl)cc1 (stereo unspecified) | – | 1.2 | 2910 nM | 2820 nM | 40.3 | 0.97 | 25 | 1540 nM | – | – | –
26 | NC1=NC(c2ccccc2)N(c2ccc(Cl)c(Cl)c2)C(N)=N1 (stereo unspecified) | – | – | 40 nM | 29 nM | – | – | – | – | – | – | –
27 | CCCC1N=C(N)N=C(N)N1c1ccc(Br)cc1 (stereo unspecified) | 127 nM | 0.1 | 63 nM | 250 nM | 1.7 | 3.97 | 49 | – | – | – | –
28 | NC1=NCN(c2ccc(Cl)cc2)C(N)=N1 | 646 nM | 0.5 | 952 nM | 313 nM | 16 | 0.33 | 26 | – | – | – | –
29 | CCC1N=C(N)N=C(N)N1c1ccc(C)cc1 (stereo unspecified) | – | 0.1 | 273 nM | 517 nM | 3.9 | 1.89 | 22 | 128 nM | – | – | –
30 | CC1(C)N=C(N)N=C(N)N1c1ccc(Cl)c(Cl)c1 [CHLORCYCLOGUANIL] | – | 0.1 | 4 nM | – | 0.73 | 76.8 | 119 | 131 nM | – | – | 307 nM
31 | CCC1N=C(N)N=C(N)N1c1ccc(Br)cc1 (stereo unspecified) | – | 0.15 | 132 nM | 220 nM | 1.8 | 3.24 | 37 | 202 nM | – | – | –
